Source: PubChem
procasp3 activ: activates human procaspase-3; activation, % at 8.5 µM; P42574; hit rate 0.11% among 330,000; recombinant procaspase-3 D3A, Ac-DEVD-pNA absorbance 405 nm;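 active means activation above the mean of all tested compounds plus 3 SD, cut at about 21% in these data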
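assay system = Procaspase-3 D3A mutant | signal = absorbance at 405 nm, 0 and 120 min | times = 1 h preincubation plus 2 h reaction at 25 °C | repeats = single replicate | read-out = % activation between DMSO and enzyme-spiked controls | medium = Zinc-free HEPES saline buffer with Triton X-100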
proCasp7 act: activates human procaspase-7, counter-screen for procaspase-3 activators; recombinant procaspase-7, Ac-DEVD-pNA absorbance 405 nm; D23A/D198A/D206A triple mutant, cannot self-cleave; scale: DMSO 0, 5 µM enzyme 100; activation, % at 8.5 µM; hit rate 0.093% among 330,000;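 active means percent activation above the screen-wide mean plus 3 SD, cut at about 25% in these data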
Target sequence (P55210 whole entry D23A/D198A/D206A): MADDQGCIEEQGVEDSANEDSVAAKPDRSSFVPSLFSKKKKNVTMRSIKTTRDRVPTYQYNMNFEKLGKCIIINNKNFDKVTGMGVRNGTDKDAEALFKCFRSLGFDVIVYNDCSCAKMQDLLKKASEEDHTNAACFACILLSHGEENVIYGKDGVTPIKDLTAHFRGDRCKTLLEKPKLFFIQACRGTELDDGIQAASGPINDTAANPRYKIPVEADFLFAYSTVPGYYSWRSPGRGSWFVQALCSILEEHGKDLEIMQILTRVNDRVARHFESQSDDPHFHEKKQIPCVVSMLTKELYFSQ
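buffer or medium = Zinc-free HEPES/NaCl buffer, pH 7.4 | material = Procaspase-7 triple mutant (PC-7 D3A) | input = 2 µM procaspase-7 mutant as dispensed | signal = Epi-absorbance of released pNA at 405 nm, two timepoints | timing = 1 h preincubation, 2 h reaction | replicates = singlicate compound testing | evaluation = % activation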
GAA850 FXN act: increases GAA850 frataxin promoter reporter activity. HEK293 lucGAA850 FXN promoter luciferase reporter, 24 h; percent of 10 µM SAHA response. activation, % at 6 µM. hit rate 0.56% among 360,000;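 active means activation above the average of all compounds screened plus 3 SD, cutoff fixed separately per campaign, cut at about 7.5% in these data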
Rce1 inh: yeast Ras-converting enzyme inhibition; hit rate 0.27% among 290,000; yeast membranes, quenched prenylated peptide cleavage fluorescence; calls only;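 active means fall in fluorescence gain of 50% or more versus controls, with final raw signal at or below 3038400; inconclusive means same 50% fall but final raw signal above 3038400; inactive means fall in fluorescence gain under 50%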
Target sequence (Q03530 whole entry, looked up): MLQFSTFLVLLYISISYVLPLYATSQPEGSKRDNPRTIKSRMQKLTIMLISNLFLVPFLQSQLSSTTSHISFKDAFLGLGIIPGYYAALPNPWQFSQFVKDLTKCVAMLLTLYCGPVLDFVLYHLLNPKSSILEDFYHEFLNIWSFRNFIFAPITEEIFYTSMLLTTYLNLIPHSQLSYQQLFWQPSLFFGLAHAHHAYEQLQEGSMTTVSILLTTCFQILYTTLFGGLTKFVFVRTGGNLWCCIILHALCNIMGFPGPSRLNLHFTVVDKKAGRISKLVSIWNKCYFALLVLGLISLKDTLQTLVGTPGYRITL
pCIP destab: p/CIP protein destabilization; AID 1984; decrease of EGFP signal, % at 10 µM; hit rate 0.01% among 290,000; F442A p/CIP-EGFP cells, EGFP fluorescence, 16 h;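 active means EGFP signal decrease of at least 30% at 10 µM or well 3 SD below plate mean, unless failing retest; inactive means the rest, including hits failing retest or dose response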
Hep lipid drop: modulators of hepatic lipid droplet formation; AML12 mouse hepatocytes, oleate lipid droplets, BODIPY imaging; AID 1656; hit rate 0.4% among 240,000; inhibition, % at 6.5 µM;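 active means lipid droplet intensity inhibited by at least 50%, with more than 500 cells counted; inconclusive means wells with under 300 cells, treated as cytotoxic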
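Assay system: AML12 hepatocytes (mouse); Probe or stimulus: oleic acid at 100 µM to induce lipid droplet formation; Dosing: compound at 6.5 µM only; Schedule: compound with oleate, overnight; Detection: fluorescence imaging, 20x objective, two fields per well; Measure: % inhibition of lipid droplet signal.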
Lipid drop inh: confirmation of inhibitors of hepatic lipid droplet formation. shares compounds with Hep lipid drop. AML12 mouse hepatocytes, BODIPY lipid droplet imaging; droplets induced with 100 µM oleic acid. inhibition, % at 5.2 µM. hit rate 65% among 870;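 active means inhibition of lipid droplet metric at least 50%, with more than 300 cells in each of four replicates; inconclusive means wells under 300 cells, flagged as toxic or low count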
AML12 tox img: toxic to AML12 mouse hepatocytes in counter-screen | shares compounds with Hep lipid drop | DAPI nuclear morphology cytotoxicity imaging; active compounds read high; cells fed 100 µM oleate overnight | z-score at 5 µM | hit rate 3% among 870 | AID 463200; in the data active means z-score above about 6.3;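 further: compound exposure lasted overnight at 37 °C before fixation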
AML12 tox conf: AML12 hepatocyte cytotoxicity, confirmed; shares compounds with Hep lipid drop; AML12 mouse hepatocyte viability, ATP luminescence; cells loaded with 100 µM oleic acid; cytotoxicity, % at 50 µM; 530 tested, under 10 active;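 active means cytotoxicity above 50% in each of four replicates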;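 further: compound exposure lasted overnight at 37 °C before the ATP read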
Numbers stand for hits. The list is not random: actives were taken first. Their share in the collection is about 1.2%.

How did CN(C)C1(CNC(=O)C2CCC(=O)N(CCc3ccc(Cl)cc3)C2)CCCCC1 (centres undefined) do in these assays?
procasp3 activ: inactive; proCasp7 act: inactive; GAA850 FXN act: inactive; Rce1 inh: inactive; pCIP destab: inactive; Hep lipid drop: inactive

How did Cc1cccc(NC(=O)CSc2nnc(C)c(=O)n2N)c1 do in these assays?
procasp3 activ: inactive; proCasp7 act: inactive; GAA850 FXN act: inactive; Rce1 inh: inactive; pCIP destab: inactive; Hep lipid drop: 56; Lipid drop inh: inactive; AML12 tox img: inactive; AML12 tox conf: inactive

What do the screens show for `CCCNc1nc(N)nc(-c2cc(Cl)ccc2OC)n1`?
procasp3 activ: inactive; proCasp7 act: inactive; GAA850 FXN act: inactive; pCIP destab: inactive; Hep lipid drop: inactive

Results for Cc1ccc(C(=O)/C=C/c2ccccc2[N+](=O)[O-])cc1 ?
procasp3 activ: inactive; proCasp7 act: inactive; GAA850 FXN act: inactive; Rce1 inh: inactive; pCIP destab: inactive; Hep lipid drop: inactive

How did COc1cc(C2N3CC4(C)CN2CC(C)(C3)C4)ccc1O (centres undefined) do in these assays?
procasp3 activ: inactive; proCasp7 act: inactive; GAA850 FXN act: inactive; Rce1 inh: inactive; pCIP destab: inactive; Hep lipid drop: 92; Lipid drop inh: inactive; AML12 tox img: inactive

How did CCc1nc2ccccc2c(C(=O)OCC(=O)NCc2ccc3c(c2)OCO3)c1C do in these assays?
procasp3 activ: inactive; proCasp7 act: inactive; GAA850 FXN act: inactive; Rce1 inh: inactive; pCIP destab: inactive; Hep lipid drop: 79; Lipid drop inh: 92; AML12 tox img: inactive; AML12 tox conf: inactive

How did COc1ccc2cc(C(=O)C3CCCN(C(=O)c4ccnn4C)C3)ccc2c1 (centres undefined) do in these assays?
procasp3 activ: inactive; proCasp7 act: inactive; GAA850 FXN act: inactive; Rce1 inh: inactive; pCIP destab: inactive; Hep lipid drop: inactive

What do the screens show for `CCC(Sc1nc2sc(C(=O)OC)c(C)c2c(=O)n1N)C(=O)N(CC)CC` (centres undefined)?
procasp3 activ: inactive; proCasp7 act: inactive; GAA850 FXN act: inactive; Rce1 inh: inactive; pCIP destab: inactive; Hep lipid drop: inactive

What do the screens show for `CC(C)(C)c1nc(CN2CCOCC2)cc(CN2CCOCC2)c1O`?
procasp3 activ: inactive; proCasp7 act: inactive; GAA850 FXN act: inactive; Rce1 inh: inactive; pCIP destab: inactive; Hep lipid drop: inactive

What do the screens show for `CCC(=O)N1CCN=C1SCc1cccc(F)c1`?
procasp3 activ: inactive; proCasp7 act: inactive; GAA850 FXN act: inactive; Rce1 inh: inactive; pCIP destab: inactive; Hep lipid drop: inactive

Results for C=C(c1ccc2nc(NC(=O)OC)[nH]c2c1)c1cccs1 ?
GAA850 FXN act: inactive

Results for Cc1cccc(-c2cc3nc4c(c(N5CCCC(O)C5)n3n2)CCC4)c1 (centres undefined) ?
procasp3 activ: inactive; proCasp7 act: inactive; GAA850 FXN act: inactive; Rce1 inh: inactive; pCIP destab: inactive

Results for Cc1ccc(NC(=O)CSc2nnc(C)c(=O)n2N)c(C)c1 ?
procasp3 activ: inactive; proCasp7 act: inactive; GAA850 FXN act: inactive; Rce1 inh: inactive; pCIP destab: inactive; Hep lipid drop: inactive

How did CCOc1ccc(-c2noc(-c3csc([C@@H]4O[C@H](CO)[C@H](O)[C@H](O)[C@H]4O)n3)n2)cc1 do in these assays?
GAA850 FXN act: inactive

How did COc1ccc(-c2nc(NC(=O)Cn3ccc(C(F)(F)F)n3)sc2C)cc1 do in these assays?
procasp3 activ: inactive; proCasp7 act: inactive; GAA850 FXN act: inactive; Rce1 inh: inactive; pCIP destab: inactive; Hep lipid drop: 68; Lipid drop inh: 104; AML12 tox img: inactive; AML12 tox conf: inactive

Results for CCCCOc1ccc(NC(=O)Cn2c(=O)ccc3c(C)cc(C)nc32)cc1 ?
procasp3 activ: inactive; proCasp7 act: inactive; GAA850 FXN act: inactive; Rce1 inh: inactive; pCIP destab: inactive; Hep lipid drop: 66; Lipid drop inh: 91; AML12 tox img: inactive; AML12 tox conf: inactive

How did COc1ccc(CC(=O)OC(C)C(=O)Nc2c(C)n(C)n(-c3ccccc3)c2=O)cc1OC (centres undefined) do in these assays?
procasp3 activ: inactive; proCasp7 act: inactive; GAA850 FXN act: inactive

How did O=C(NC1CCCc2c1cnn2-c1ccccc1F)c1ccccn1 (centres undefined) do in these assays?
procasp3 activ: inactive; proCasp7 act: inactive; GAA850 FXN act: inactive; Rce1 inh: inactive; pCIP destab: inactive; Hep lipid drop: 71.3; Lipid drop inh: 88.5; AML12 tox img: inactive; AML12 tox conf: inactive

Results for C(=N\Nc1nc(Nc2ccccc2)nc(N2CCOCC2)n1)/c1c[nH]c2ccccc12 ?
procasp3 activ: inactive; proCasp7 act: inactive; Rce1 inh: inactive; pCIP destab: inactive

What do the screens show for `CCOc1ccc(C(=O)NCCNC(=O)c2ccc(OCC)cc2)cc1`?
procasp3 activ: inactive; proCasp7 act: inactive; GAA850 FXN act: inactive; pCIP destab: inactive; Hep lipid drop: 85.7; Lipid drop inh: 96.0; AML12 tox img: inactive; AML12 tox conf: inactive

What do the screens show for `COc1cccc(CNC(=O)CCNC(=O)C2CCN(S(=O)(=O)c3ccccc3)CC2)c1`?
procasp3 activ: inactive; proCasp7 act: inactive; GAA850 FXN act: inactive; Rce1 inh: inactive; pCIP destab: inactive; Hep lipid drop: 60; Lipid drop inh: 81; AML12 tox img: inactive; AML12 tox conf: inactive

Results for CC(=O)NC(c1cccc(F)c1)c1nc(/C=C/c2ccccc2)cs1 (centres undefined) ?
GAA850 FXN act: inactive

Results for CCCOc1cccc(C(=O)NCCNC(=O)c2ccc(C)nc2)c1 ?
procasp3 activ: inactive; proCasp7 act: inactive; GAA850 FXN act: inactive; Rce1 inh: inactive; pCIP destab: inactive; Hep lipid drop: 51.2; Lipid drop inh: 83.3; AML12 tox img: inactive; AML12 tox conf: inactive

What do the screens show for `COc1ccc(C(C)(NC(C)=O)c2nc(-c3cccc(F)c3)cs2)cc1` (centres undefined)?
GAA850 FXN act: inactive

Results for COc1ccc(CCn2ccc(O)c(Cc3ccc(Cl)cc3)c2=O)cc1OC ?
procasp3 activ: inactive; proCasp7 act: inactive; GAA850 FXN act: inactive; Rce1 inh: inactive; pCIP destab: inactive; Hep lipid drop: 61; Lipid drop inh: 106; AML12 tox img: inactive; AML12 tox conf: inactive

Results for Cc1cc(C)n(-c2nc(N(c3ccccc3)c3ccccc3)nc(-n3nc(C)cc3C)n2)n1 ?
procasp3 activ: inactive; proCasp7 act: inactive; GAA850 FXN act: inactive; Rce1 inh: inactive; pCIP destab: inactive; Hep lipid drop: 57.3; Lipid drop inh: 69.0; AML12 tox img: inactive; AML12 tox conf: 92.9

What do the screens show for `O=C(Nc1ccc(N2CCOCC2)cc1)c1csc([C@@H]2C[C@H](O)[C@@H](CO)O2)n1`?
GAA850 FXN act: inactive

What do the screens show for `C=CCOc1cccn2c(N(C=O)Cc3ccc(OC)cc3)c(CC)nc12`?
GAA850 FXN act: inactive
